Data as given in ChEMBL document CHEMBL3853338 (Bioorg Med Chem Lett, 2016).
Calls of active or inactive are those of the source. The rule behind the calls is not given here.

Legend:
[1] = Fraction unbound in mouse brain assessed as compound level in insoluble tissue fraction at 10 uM after 1 hr by LC-MS/MS analysis; type: ADME, tissue-based; settings: in the assay text read “soluble supernatant fraction” for “insoluble tissue fraction”
Summary of the method: (§1)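 Compound at 10 µM incubated 1 h at 37 °C with homogenized mouse brain tissue in HBSS (1% final DMSO); after centrifugation, percent of compound in insoluble tissue fraction and soluble supernatant determined by LC–MS/MS.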

[2] = Drug level in mouse brain assessed as compound level in soluble tissue fraction at 10 uM after 1 hr by LC-MS/MS analysis; type: ADME, tissue-based; summary of the method: as §1
[3] = Drug level in Sprague-Dawley rat brain at 10 mg/kg, iv after 90 mins by LC-MS/MS analysis; type: ADME, organism-based; settings: read-out: Drug uptake
Summary of the method: (§2)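 Healthy male Sprague Dawley rats, n = 3 per time point, given 10 mg/kg IV; brain and plasma sampled at 30, 90 and 180 min post dose; drug levels by LC–MS/MS (plasma ng/ml, brain ng/g). AUC summed from straight-line segments joining the three time points.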

[4] = Plasma concentration in Sprague-Dawley rat plasma at 10 mg/kg, iv after 30 mins by LC-MS/MS analysis; type: ADME, organism-based; summary of the method: as §2
[5] = AUC in Sprague-Dawley rat brain at 10 mg/kg, iv after 30 to 180 mins by LC-MS/MS analysis; type: ADME, organism-based; summary of the method: as §2
[6] = Drug level in Sprague-Dawley rat brain at 10 mg/kg, iv after 30 mins by LC-MS/MS analysis; type: ADME, organism-based; settings: read-out: Drug uptake; summary of the method: as §2
U-87MG ATCC [7] = assay: Induction of DNA alkylation in human U87MG cells assessed as increase in O6-MedG formation at 10 uM after 3 hrs by LC-MS/MS analysis; type: cell-based
Summary of the method: (§3)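 U87 MG cells incubated with 10 or 100 µM for 3 h at 37 °C, washed, lysed; genomic DNA isopropanol-extracted, hydrolysed 30 min at 37 °C with nuclease P1 and alkaline phosphatase (ammonium acetate/ZnCl2, pH 5.3); [H]O6-MedG internal standard added; O6-MedG peak area by LC–MS/MS.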

[8] = Ratio of AUC in brain to plasma of Sprague-Dawley rat at 10 mg/kg, iv after 30 to 180 mins by LC-MS/MS analysis; type: ADME, organism-based; settings: read-out: Ratio AUC
Summary of the method: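 Male Sprague Dawley rats (n = 3 per time point) dosed IV at 10 mg/kg; brain and plasma taken 30, 90, 180 min after dosing and assayed by LC–MS/MS; three-point linear-segment AUCs computed; ratio = AUCbrain divided by AUCplasma.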

[9] = Drug level in Sprague-Dawley rat brain at 10 mg/kg, iv after 180 mins by LC-MS/MS analysis; type: ADME, organism-based; settings: read-out: Drug uptake; summary of the method: as §2
[10] = Ratio of temozolomide AUC to compound AUC for drug level in brain of Sprague-Dawley rat; type: ADME; settings: in vivo
[11] = Plasma concentration in Sprague-Dawley rat plasma at 10 mg/kg, iv after 90 mins by LC-MS/MS analysis; type: ADME, organism-based; summary of the method: as §2
[12] = Plasma concentration in Sprague-Dawley rat plasma at 10 mg/kg, iv after 180 mins by LC-MS/MS analysis; type: ADME, organism-based; summary of the method: as §2
[13] = AUC in Sprague-Dawley rat plasma at 10 mg/kg, iv after 30 to 180 mins by LC-MS/MS analysis; type: ADME, organism-based; settings: in vivo; summary of the method: as §2
U-87MG ATCC [14] = assay: Induction of DNA alkylation in human U87MG cells assessed as increase in O6-MedG formation at 10 to 100 uM after 3 hrs by LC-MS/MS analysis; type: cell-based; summary of the method: as §3
[15] = Drug level in rat brain at 106 umol/kg, iv measured 3 hrs post dose by LC-MS/MS analysis; type: ADME, organism-based; settings: in vivo
Summary of the method: (§4)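 Rats (n = 1 per compound per dose) dosed IV at 10, 20 and 40 mg/kg; brain collected 3 h post dose; brain drug concentration and O6-MedG (peak area) measured by LC–MS/MS.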

[16] = Cytotoxicity against human U87MG cells assessed as inhibition of cell growth at 100 uM after 72 hrs by MTS assay; type: functional, U-87MG ATCC; settings: U-87 MG, read-out: GI
Summary of the method: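 U87 MG cells exposed to 100 µM compound for 72 h; growth read by MTS CellTiter 96 assay; treated-cell mean growth (n = 3) divided by vehicle-treated growth (n = 3, set to 100%); SD of three replicates.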

U-87MG ATCC [17] = assay: Antitumor activity against human U87MG cells orthotopically xenografted in Harlan nude mouse brain assessed as induction of slow tumor growth at 50 umol/kg, iv administered once daily for 5 days; type: functional, organism-based
Summary of the method: (§5)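 Orthotopic model: one million luciferase-expressing U87 MG cells surgically implanted into brains of female Harlan nude mice; dosing from day 26 (mean tumor 10.1 mm3), IV in 50% PEG400, once daily ×5; vehicle group dosed IV. Tumor volume by MRI, body weight and mortality tracked; survival followed to day 63, log-rank Mantel–Cox test.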

[18] = Ratio of AUC in human brain to plasma by reversed-phase HPLC analysis
[19] = Drug level in rat brain at 103 umol/kg, iv measured 3 hrs post dose by LC-MS/MS analysis; type: ADME, organism-based; settings: in vivo; summary of the method: as §4
U-87MG ATCC [20] = assay: Induction of DNA alkylation in human U87MG cells assessed as increase in N7-MedG formation after 3 hrs by LC-MS/MS analysis; type: cell-based
[21] = Ratio of AUC in brain to plasma of Sprague-Dawley rat administered as single dose
Rattus norvegicus = assay: Increase in O6-MedG formation in rat brain at 51.5 to 206 umol/kg, iv measured 3 hrs post dose by LC-MS/MS analysis; type: functional, organism-based; summary of the method: as §4
U-87MG ATCC [22] = assay: Antitumor activity against human U87MG cells orthotopically xenografted in Harlan nude mouse brain assessed as increase in mouse survival at 50 umol/kg, iv administered once daily for 5 days; type: functional, organism-based; summary of the method: as §5

Row | SMILES | fraction unbound at 1 h, 10 µM [1] | Drug uptake [2] [%] | concentration at 1.5 h [3] [ng/g] | concentration at 0.5 h [4] [ng/mL] | AUC [5] [ng·h/mL] | concentration at 0.5 h [6] [ng/g] | Kp [8] | concentration at 3 h [9] [ng/g] | Ratio AUC [10] | concentration at 1.5 h [11] [ng/mL] | concentration at 3 h [12] [ng/mL] | AUC [13] [ng·h/g] | Activity (U-87MG ATCC [14]) | further results
1 | Nc1[nH]cnc1C(=O)N1CCc2c(n(C3CC3)c3c(Cl)cc(Cl)cc23)C1 | 0.01 | 1 |  |  |  |  |  |  |  |  |  |  |  | 
2 | Cn1nnc2c(C(=O)N3CCc4c(n(C5CC5)c5c(Cl)cc(Cl)cc45)C3)ncn2c1=O | 0.03 | 3 | 4830 | 531 | 11200 | 4950 | 10.4 | 3570 | 0.5 | 438 | 347 | 1070 |  | Activity (U-87MG ATCC [7]): Active
3 | CN1CCc2c(n(CCNC(=O)c3nc[nH]c3N)c3ccc(Cl)cc23)C1 | 0.07 | 7 |  |  |  |  |  |  |  |  |  |  |  | 
4 | NC(=O)c1[nH]cnc1N | 0.48 | 48 |  |  |  |  |  |  |  |  |  |  |  | 
5 | Cc1ccc2c(c1)c1c(n2C)CN(C(=O)c2nc[nH]c2N)CC1 | 0.01 | 1 |  |  |  |  |  |  |  |  |  |  |  | 
6 | Cn1nnc2c(C(N)=O)ncn2c1=O [TEMOZOLOMIDE] | 0.5 | 50 | 2300 | 12800 |  | 4210 | 0.34 | 912 |  | 6480 | 3100 |  | Dose-dependent effect | Activity (U-87MG ATCC [17]): Active; Kp [18]: 20; Drug uptake [19]: Active; Activity (U-87MG ATCC [20]): Active; Kp [21]: 35; Activity (Rattus norvegicus): Active; Activity (U-87MG ATCC [22]): Active

More lines, main results first:

Row | fraction unbound at 1 h, 10 µM [1] | Drug uptake [2] [%] | concentration at 1.5 h [3] [ng/g] | concentration at 0.5 h [4] [ng/mL] | AUC [5] [ng·h/mL] | concentration at 0.5 h [6] [ng/g] | Kp [8] | concentration at 3 h [9] [ng/g] | Ratio AUC [10] | concentration at 1.5 h [11] [ng/mL] | concentration at 3 h [12] [ng/mL] | AUC [13] [ng·h/g] | SMILES | Activity (U-87MG ATCC [14]) | further results
7 | 0.11 | 11 | 162 | 399 | 525 | 574 | 1.36 | 47.5 | 10.8 | 123 | 43.7 | 386 | CN1CCc2c(n(CCNC(=O)c3ncn4c(=O)n(C)nnc34)c3ccc(Cl)cc23)C1 |  | 
8 | 0.02 | 2 | 945 | 483 | 2470 | 2020 | 3.79 | 372 | 2.3 | 256 | 119 | 650 | Cc1ccc2c(c1)c1c(n2C)CN(C(=O)c2ncn3c(=O)n(C)nnc23)CC1 | Active | Drug uptake [15]: Active; inhibition of growth at 100 µM [16]: 27.3%
9 |  |  | 142 | 1090 | 750 | 1100 | 0.75 | 32.7 | 7.5 | 302 | 99.2 | 998 | Cc1ccc2[nH]c3c(c2c1)CN(CCNC(=O)c1ncn2c(=O)n(C)nnc12)CC3 | Active | 
10 |  |  | 243 | 850 | 638 | 517 | 0.67 | 101 | 8.9 | 387 | 67.1 | 959 | Cc1ccc2c(c1)c1c(n2CCNC(=O)c2ncn3c(=O)n(C)nnc23)CCN(C)C1 | Active | 
11 |  |  | 1700 | 3630 | 4010 | 3150 | 0.82 | 401 | 1.4 | 2140 | 539 | 4890 | Cc1ccc2c(c1)c1c(n2C)CCN(CCNC(=O)c2ncn3c(=O)n(C)nnc23)C1 | Active | 
